According to paper PMC12830962 (Nature Communications, 2025):
Ends that are not written are not given here. * marks the point of attachment. Biotin = O=C1N[C@H]2[C@H](CS[C@H]2CCCCC(=O)*)N1; Ahx = NCCCCCC(=O)O

Legend:
[1] = tested on: human adipocytes from a type 2 diabetic donor (PT5022); experiment: Glucose uptake assay, adipocytes from type 2 diabetic donor; assay type: cell-based; settings: 100 nM insulin
Procedure, shortened: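 Adipocytes from a type 2 diabetic donor were differentiated from preadipocytes and exposed on day 7 to test compound in DMEM with 0.2% BSA for 24 h. Uptake was read by luminescence (Glucose Uptake-Glo).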

Gal4-PPARα (PPARα-LBD) = biological target: T1, Gal4-PPARα (PPARα-LBD) (Homo sapiens, UniProt Q07869); experiment: Gal4-PPARα LBD::UAS-luciferase reporter cotransfection assay in HEK293T cells; assay type: cell-based; settings: 1 μΜ compound
T1 sequence (Q07869 239-466 limits assumed): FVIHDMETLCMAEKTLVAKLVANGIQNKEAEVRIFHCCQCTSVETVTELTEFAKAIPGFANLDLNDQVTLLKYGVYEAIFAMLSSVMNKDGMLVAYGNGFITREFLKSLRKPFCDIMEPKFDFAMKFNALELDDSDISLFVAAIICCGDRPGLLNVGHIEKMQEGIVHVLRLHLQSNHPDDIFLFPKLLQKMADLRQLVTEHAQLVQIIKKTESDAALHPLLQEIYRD
Procedure, shortened: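 HEK293T cells were seeded at 3.3 × 10^6 per 10-cm plate. After 24 h they were PEI-transfected with 8 μg total DNA, Gal4-PPAR LBD plasmid and UAS-luciferase reporter at 1:1. After a further 24 h, cells were replated at 10,000 cells/well in 384-well plates, left 3 h, then given test compound or DMSO for 18 h. Luciferase was read with Britelite Plus.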

[2] = biological target: T2, His-hPPARγ-LBD (PPARγ2 residues 231–505) (human, UniProt P37231-1 231-505); experiment: AlphaScreen or HTRF
T2 sequence (looked up): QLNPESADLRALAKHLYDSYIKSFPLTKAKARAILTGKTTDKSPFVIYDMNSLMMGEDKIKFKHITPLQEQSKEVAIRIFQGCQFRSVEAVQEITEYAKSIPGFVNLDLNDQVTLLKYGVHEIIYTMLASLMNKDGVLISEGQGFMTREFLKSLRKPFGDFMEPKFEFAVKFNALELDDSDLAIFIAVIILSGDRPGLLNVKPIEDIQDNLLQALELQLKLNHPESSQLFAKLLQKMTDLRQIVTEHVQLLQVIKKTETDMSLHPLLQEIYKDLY

Molecule | insulin-stimulated glucose uptake compared to DMSO [1] | PPARα activation compared to that observed with GW7647 treatment (Gal4-PPARα (PPARα-LBD)) | binding result [2]
CN(CCOc1ccc(CC2SC(=O)NC2=O)cc1)c1ccccn1 (stereo not shown) [Rosi, rosiglitazone] | significantly enhanced | – | –
Cc1c(C)n(Cc2cccc(OC(C)(C)C(=O)O)c2)c2ccc(C(=O)N[C@@H](C)c3ccc(C(C)(C)C)cc3)cc12 [SR10171] | significantly enhanced | ~ 45% | –
{Biotin-Ahx}-LTERHKILHRLLQEGSPSD [biotin-Ahx-SRC1-2 coactivator peptide] | – | – | binds
